Source: ChEMBL document CHEMBL1154804, “Diterpenes, sesquiterpenes, and a sesquiterpene-coumarin conjugate from Jatropha integerrima” (J Nat Prod, 2009)
≈ marks a conversion by molar mass, not a printed value. Calls of active or inactive are those of the source. No cut-off for these calls is given here.

Experiments:
[1] = tested on: Mycobacterium tuberculosis; assay: Antitubercular activity against Mycobacterium tuberculosis H37Ra at 200 ug/ml after 4 days by microplate alamar blue assay; assay type: functional, organism-based
How it was run: (§1)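 M. tuberculosis H37Ra tested in an Alamar Blue microplate assay. Values are given as MIC in µg/mL. The highest level tested was 200 µg/mL.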

[2] = tested on: Plasmodium falciparum; assay: Antiplasmodial activity against multidrug-resistant Plasmodium falciparum K1 assessed as [3H]hypoxanthine incorporation after 24 hrs by microtiter plate scintillation counting; assay type: functional, organism-based
How it was run: (§2)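 K1 multidrug-resistant P. falciparum kept in continuous culture (Trager–Jensen). In vitro activity measured by a microculture radioisotope technique (Desjardins method). The highest level tested was 10 µg/mL.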

[3] = tested on: Vero; assay: Cytotoxicity against african green monkey Vero cells at 50 ug/ml by sulforhodamine B assay; assay type: cell-based; details: chlorocebus sabaeus
How it was run: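 African green monkey kidney fibroblasts (Vero) exposed to test material at 50 µg/mL; cell growth read by a colorimetric method (Skehan and coworkers).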

[4] = tested on: Plasmodium falciparum; assay: Antiplasmodial activity against multidrug-resistant Plasmodium falciparum K1 assessed as [3H]hypoxanthine incorporation at 10 ug/ml after 24 hrs by microtiter plate scintillation counting; assay type: functional, organism-based; how it was run: as §2
[5] = tested on: Vero; assay: Cytotoxicity against african green monkey Vero cells by sulforhodamine B assay; assay type: cell-based; details: chlorocebus sabaeus
How it was run: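 Vero cells were described as African green monkey kidney fibroblasts. Read-out was by the colorimetric method of Skehan and coworkers. Compounds were tested up to 50 µg/mL.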

[6] = tested on: Mycobacterium tuberculosis; assay: Antitubercular activity against Mycobacterium tuberculosis H37Ra after 4 days by microplate alamar blue assay; assay type: functional; details: 96 h; how it was run: as §1

## C=C1CC[C@@H]2[C@H](c3c(C)c(O)c4c(c31)C(=O)[C@](C)(O)C4)C2(C)C
[1]
  Activity: inactive
[2]
  IC50: 4.1 µg/mL
[3]
  Activity: Non-toxic

## C=C1CC[C@@H]2[C@H](c3c(C)c(O)c4c(c31)C(=O)[C@@](C)(O)C4)C2(C)C
[4]
  Activity: inactive
[1]
  Activity: inactive
[5]
  IC50: 49.4 µg/mL (≈ 158 µM)

## C[C@H]1[C@@H](O)O[C@@H]2O[C@@]3(C)CC[C@H]4[C@H](C)CC[C@@H]1[C@@]24OO3 [ARTENIMOL]
[2]
  IC50: 4 nM

## C=C(C)[C@@H]1CC[C@]23CO[C@@]4(OO2)C2=C(C(=O)C(C)=C[C@@H]1[C@@H]23)[C@H](O)[C@H]4C [CANIOJANE]
[6]
  MIC: 25 µg/mL (≈ 72.6 µM)
[2]
  IC50: 3.3 µg/mL
[5]
  IC50: 12.9 µg/mL (≈ 37.5 µM)

## Cc1c2ccncc2c(C)c2c1[nH]c1ccccc12 [ELLIPTECINE]
[5]
  IC50: 0.7 µg/mL (≈ 2.84 µM)

## NNC(=O)c1ccncc1 [ISONIAZID]
[6]
  MIC: 0.1 µg/mL (≈ 0.729 µM)

## C=C1CC[C@@H]2[C@H](c3c(C)c(O)c4c(c31)C(=O)[C@@H](C)C4)C2(C)C [JATROPHOLONE A]
[1]
  Activity: inactive
[2]
  IC50: 5.4 µg/mL
[3]
  Activity: Non-toxic

## C=C1CC[C@@H]2[C@H](c3c(C)c(O)c4c(c31)C(=O)[C@H](C)C4)C2(C)C [JATROPHOLONE B]
[4]
  Activity: inactive
[1]
  Activity: inactive
[3]
  Activity: Non-toxic

## NC[C@H]1O[C@H](O[C@H]2[C@H](O)[C@@H](O[C@H]3O[C@H](CO)[C@@H](O)[C@H](N)[C@H]3O)[C@H](N)C[C@@H]2N)[C@H](O)[C@@H](O)[C@@H]1O [KANAMYCIN]
[6]
  MIC: 2.5 µg/mL (≈ 5.16 µM)
